In publication PMC4245161 (ACS Chemical Biology, 2014):

Tests used:
[1] = test system: GFP transcript in LDR cells; format: cell-based, mouse; settings: 200 nM, 24 h, relative to DMSO-treated cells
[2] = test system: acetylated H3 at the CMV promoter in LDR cells; assay: Chromatin immunoprecipitation of acetylated H3 at the CMV promoter; format: cell-based, mouse; settings: 250 ng/mL, 24 h
Procedure, shortened: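 LDR cells (C127 mouse mammary line carrying a silenced CMV-GFP reporter; DMEM, 10% heat-inactivated FBS) treated with test compound at 250 ng/mL or DMSO vehicle (24 h per legend; overnight per methods). Formaldehyde cross-linking, then ChIP by standard protocol with anti-acetylated H3 antibody. After cross-link reversal, PCR with CMV-promoter primers run on a gel. Controls were a no-antibody background and 10% input.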

CC(/C=C/C(=O)NO)=C\[C@@H](C)C(=O)c1ccc(N(C)C)cc1 [Trichostatin A]
induction of GFP transcripts [1]: at least 5 fold | histone acetylation at the CMV promoter (ChIP) [2]: markedly increases
